Results reported in ChEMBL document CHEMBL1136516, “Synthesis, pharmacology and pharmacokinetics of 3-(4-aryl-piperazin-1-ylalkyl)-uracils as uroselective alpha1A-antagonists” (Bioorg Med Chem Lett, 2003).

What was measured:
[1] = target: T1, Alpha-1B adrenergic receptor (Homo sapiens, UniProt P35368); test: Inhibition of [3H]prazosin binding to CHO-K1 whole cells expressing human cloned Alpha-1B adrenergic receptor; assay type: cell-based
T1 sequence (P35368 whole entry): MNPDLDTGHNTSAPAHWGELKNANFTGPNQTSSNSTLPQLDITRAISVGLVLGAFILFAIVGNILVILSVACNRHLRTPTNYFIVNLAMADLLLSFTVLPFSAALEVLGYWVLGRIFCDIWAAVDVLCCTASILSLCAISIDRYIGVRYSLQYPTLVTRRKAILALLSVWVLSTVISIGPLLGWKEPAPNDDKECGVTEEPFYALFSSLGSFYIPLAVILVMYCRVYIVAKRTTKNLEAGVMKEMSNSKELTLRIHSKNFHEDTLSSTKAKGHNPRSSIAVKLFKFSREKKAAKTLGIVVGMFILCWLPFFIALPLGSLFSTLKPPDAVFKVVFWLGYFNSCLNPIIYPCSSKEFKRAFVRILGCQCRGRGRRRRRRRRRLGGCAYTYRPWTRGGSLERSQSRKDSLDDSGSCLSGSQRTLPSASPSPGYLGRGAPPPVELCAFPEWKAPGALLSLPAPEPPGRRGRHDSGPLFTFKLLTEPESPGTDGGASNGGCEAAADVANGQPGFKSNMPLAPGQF

[2] = target: T2, Alpha-1D adrenergic receptor (Homo sapiens, UniProt P25100); test: Inhibition of [3H]prazosin binding to CHO-K1 whole cells expressing human cloned Alpha-1D adrenergic receptor; assay type: cell-based
T2 sequence (P25100 whole entry): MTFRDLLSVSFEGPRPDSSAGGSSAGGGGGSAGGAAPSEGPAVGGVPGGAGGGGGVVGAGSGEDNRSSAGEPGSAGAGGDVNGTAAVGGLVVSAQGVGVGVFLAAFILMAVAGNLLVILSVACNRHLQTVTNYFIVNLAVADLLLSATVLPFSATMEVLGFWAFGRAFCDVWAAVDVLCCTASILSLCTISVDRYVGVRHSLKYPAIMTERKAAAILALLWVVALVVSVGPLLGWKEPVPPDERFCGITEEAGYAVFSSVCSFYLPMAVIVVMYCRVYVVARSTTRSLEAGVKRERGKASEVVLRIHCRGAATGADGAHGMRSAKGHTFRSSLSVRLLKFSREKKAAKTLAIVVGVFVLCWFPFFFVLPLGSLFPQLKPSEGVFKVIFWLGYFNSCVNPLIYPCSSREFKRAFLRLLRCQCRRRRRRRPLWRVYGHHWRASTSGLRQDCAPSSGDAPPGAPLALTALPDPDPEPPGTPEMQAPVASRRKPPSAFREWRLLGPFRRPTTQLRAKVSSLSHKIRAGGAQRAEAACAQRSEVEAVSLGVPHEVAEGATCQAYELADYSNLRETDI

[3] = target: T3, Alpha-1A adrenergic receptor (Homo sapiens, UniProt P35348); test: Inhibition of [3H]prazosin binding to CHO-K1 whole cells expressing human cloned Alpha-1A adrenergic receptor; assay type: cell-based
T3 sequence (P35348 whole entry): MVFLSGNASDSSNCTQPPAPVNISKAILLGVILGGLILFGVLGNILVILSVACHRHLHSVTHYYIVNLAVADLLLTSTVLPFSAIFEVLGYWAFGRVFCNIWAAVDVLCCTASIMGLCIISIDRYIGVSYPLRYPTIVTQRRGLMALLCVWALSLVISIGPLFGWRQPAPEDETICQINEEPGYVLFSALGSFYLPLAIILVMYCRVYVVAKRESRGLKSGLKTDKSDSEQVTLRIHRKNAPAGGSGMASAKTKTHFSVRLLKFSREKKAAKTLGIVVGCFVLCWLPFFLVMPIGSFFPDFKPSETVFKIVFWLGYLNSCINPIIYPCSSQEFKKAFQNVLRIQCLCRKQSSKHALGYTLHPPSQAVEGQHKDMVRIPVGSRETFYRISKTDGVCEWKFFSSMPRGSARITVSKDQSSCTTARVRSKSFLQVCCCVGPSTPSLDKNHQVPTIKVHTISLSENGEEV

[4] = Half life period by iv administration in dog at a dose of 0.3 mg/kg; assay type: ADME, organism-based, Canis lupus familiaris; design: dose 0.3 mg/kg, route intravenous; conditions: in vivo
Summary of the method: (§1)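 Single dose of 0.3 mg/kg given to dogs both iv and po in a cross-over design, four dogs per compound, with the compound dosed as a salt. Terminal half-life, volume of distribution (calculated after iv dosing only), clearance and oral bioavailability were taken from these single-dose pharmacokinetic profiles.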

[5] = Oral bioavailability in dog (i.v. dosing); assay type: ADME, organism-based, Canis lupus familiaris; conditions: in vivo; summary of the method: as §1
[6] = Half life period by po administration in dog at a dose of 0.3 mg/kg; assay type: ADME, organism-based, Canis lupus familiaris; design: dose 0.3 mg/kg, route oral; conditions: in vivo; summary of the method: as §1
[7] = Plasma clearance by iv administration in dog at a dose of 0.3 mg/kg; assay type: ADME, organism-based, Canis lupus familiaris; design: dose 0.3 mg/kg, route intravenous; summary of the method: as §1
[8] = Volume of distribution by as 4 fold increase by iv administration in dogs; assay type: ADME, organism-based, Canis lupus familiaris; conditions: dog, in vivo; summary of the method: as §1
[9] = Oral bioavailability in dog; assay type: ADME, organism-based, Canis lupus familiaris; conditions: in vivo; summary of the method: as §1
[10] = target: Alpha adrenergic receptor (1a and 1d) (Homo sapiens) (UniProt P35348+P25100); test: Ratio of binding affinities for human cloned alpha1D- adrenoceptor to that of human cloned alpha1A- adrenoceptor (alpha-1D/alpha-1A); assay type: protein assay
Summary of the method: (§2)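 Ratio of α1B (or α1D) to α1A binding affinity, calculated from pKi values for [3H]-prazosin displacement at cloned human subtypes expressed in CHO-K1 membranes or whole cells.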

[11] = target: T4, Alpha-1D adrenergic receptor (Rattus norvegicus) (UniProt P23944); test: Antagonist inhibition noradrenaline-stimulated contractions of rat aortic strings for Alpha-1D adrenergic receptor; assay type: functional
T4 sequence (whole entry): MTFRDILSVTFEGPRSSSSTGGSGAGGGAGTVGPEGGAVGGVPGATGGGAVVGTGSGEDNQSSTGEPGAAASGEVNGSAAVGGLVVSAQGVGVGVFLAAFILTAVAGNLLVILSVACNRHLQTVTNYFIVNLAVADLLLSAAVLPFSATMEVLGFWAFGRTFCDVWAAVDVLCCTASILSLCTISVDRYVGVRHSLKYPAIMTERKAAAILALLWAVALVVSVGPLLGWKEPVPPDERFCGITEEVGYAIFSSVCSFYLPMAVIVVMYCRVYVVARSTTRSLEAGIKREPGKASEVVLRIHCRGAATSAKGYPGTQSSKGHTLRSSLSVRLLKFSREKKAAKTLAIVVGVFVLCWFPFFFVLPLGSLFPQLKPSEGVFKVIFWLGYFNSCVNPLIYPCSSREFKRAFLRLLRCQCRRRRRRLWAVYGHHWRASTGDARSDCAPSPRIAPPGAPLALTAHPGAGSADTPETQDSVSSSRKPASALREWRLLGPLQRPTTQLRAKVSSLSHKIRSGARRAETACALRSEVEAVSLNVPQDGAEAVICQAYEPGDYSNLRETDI

[12] = system: Alpha-1D/alpha-1A adrenergic receptors (rat/rabbit); test: Ratio of antagonistic activities against alpha-1D vs alpha-1A determined in rat aorta and rabbit bladder neck respectively
Canis familiaris = species on record: Canis familiaris; test: In vitro relative rate of metabolism was determined in dog liver microsomes; assay type: ADME, Canis lupus familiaris
[13] = system: Alpha-1A adrenergic receptor (Oryctolagus cuniculus); test: Antagonist inhibition of noradrenaline-stimulated contractions of rabbit bladderneck (RBN) for Alpha-1A adrenergic receptor
[14] = target: Adrenergic receptors; alpha-1 A & B (Homo sapiens) (UniProt P35348+P35368); test: Ratio of binding affinities for human cloned alpha1B- adrenoceptor to that of human cloned alpha1A- adrenoceptor (alpha-1B/alpha-1A); assay type: protein assay; summary of the method: as §2

| SMILES | Ki [1] [nM] | Ki [2] [nM] | Ki [3] [nM] | other results |
| --- | --- | --- | --- | --- |
| COc1c[nH]c(=O)n(CCCN2CCN(c3ccc(F)cc3OCC(F)(F)F)CC2)c1=O | 158 | 31.6 |  |  |
| Cc1cn(CCCN2CCN(c3ccccc3OCC(F)(F)F)CC2)c(=O)[nH]c1=O | 100 | 20 | 2 |  |
| Cc1c[nH]c(=O)n(CCCN2CCN(c3ccc(F)cc3OCC(F)(F)F)CC2)c1=O |  | 63.1 |  | half-life [4]: 2.5 h; bioavailability [5]: 100%; half-life [6]: 2.8 h; clearance [7]: 4.33 mL/min/kg; Vd [8]: 0.93 L/kg; bioavailability [9]: 78% |
| C[C@]1(O)C(=O)N(CCCN2CCN(c3ccc(F)cc3OCC(F)(F)F)CC2)C(=O)N[C@H]1O | 251 | 126 | 5.01 | half-life [4]: 11 h; Ratio [10]: 33; bioavailability [5]: 100%; half-life [6]: 10 h; pA2/pKB [11]: 6.6; Ratio [12]: 79; Relative rate metabolism (Canis familiaris): 0; clearance [7]: 4.17 mL/min/kg; pA2/pKB [13]: 8.5; Ratio [14]: 63; Vd [8]: 4 L/kg; bioavailability [9]: 111% |
| Cc1c[nH]c(=O)n(CCCN2CCN(c3ccccc3OCC(F)(F)F)CC2)c1=O | 31.6 | 12.6 | 0.251 |  |
| Cc1cc(=O)n(CCCN2CCN(c3ccc(F)cc3OCC(F)(F)F)CC2)c(=O)[nH]1 | 158 | 50.1 | 1.58 |  |
| O=c1[nH]c2ccccc2c(=O)n1CCCN1CCN(c2ccccc2OCC(F)(F)F)CC1 | 5.01 | 2 | 0.0631 | Ratio [10]: 32; pA2/pKB [11]: 8.4; Ratio [12]: 4; pA2/pKB [13]: 9; Ratio [14]: 79 |
| Cc1c[nH]c(=O)n(CC(C)(C)CN2CCN(c3ccccc3OCC(F)(F)F)CC2)c1=O | 398 | 126 | 3.98 |  |
| Cc1n[nH]c(=O)n(CCCN2CCN(c3ccccc3OCC(F)(F)F)CC2)c1=O | 39.8 | 7.94 | 0.316 |  |
| Cc1c[nH]c(=O)n(CCN2CCN(c3ccc(F)cc3OCC(F)(F)F)CC2)c1=O | 15.8 | 2.51 | 0.501 |  |
| CN(C)c1c[nH]c(=O)n(CCCN2CCN(c3ccc(F)cc3OCC(F)(F)F)CC2)c1=O | 200 | 100 |  |  |
